Screening results deposited in PubChem by several laboratories.
PHOSPHO1 inh: PHOSPHO1 (human) inhibition; Q8TCT1; recombinant PHOSPHO1, absorbance phosphatase assay; inhibition, % at 13.3 µM; hit rate 1.1% among 290,000; AID 1565; in the data active = inhibition above about 60%
Target sequence (Q8TCT1 whole entry, looked up): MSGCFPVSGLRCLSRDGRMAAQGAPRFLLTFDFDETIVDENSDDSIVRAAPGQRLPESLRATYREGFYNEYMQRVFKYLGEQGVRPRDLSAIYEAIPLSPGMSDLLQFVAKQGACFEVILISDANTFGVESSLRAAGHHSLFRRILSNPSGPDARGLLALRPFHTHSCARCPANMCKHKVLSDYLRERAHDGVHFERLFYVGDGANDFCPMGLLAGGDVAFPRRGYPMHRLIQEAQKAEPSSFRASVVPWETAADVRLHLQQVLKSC
EP2 modulator: EP2 receptor (human) modulation; P43116; EP2-expressing cells, cAMP HTRF FRET, PGE2 co-stimulation; induction, % at 25 µM; hit rate 0.83% among 260,000;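 active = compounds whose cAMP rise, as percent of the full-agonist control response, exceeds 60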;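 note: rat C6 glioma line stably carrying human EP2 under a CMV promoter; the protocol text gives 20 µM as final concentration; 100% = response of wells given 1 µM PGE2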
Target sequence (P43116 whole entry, looked up): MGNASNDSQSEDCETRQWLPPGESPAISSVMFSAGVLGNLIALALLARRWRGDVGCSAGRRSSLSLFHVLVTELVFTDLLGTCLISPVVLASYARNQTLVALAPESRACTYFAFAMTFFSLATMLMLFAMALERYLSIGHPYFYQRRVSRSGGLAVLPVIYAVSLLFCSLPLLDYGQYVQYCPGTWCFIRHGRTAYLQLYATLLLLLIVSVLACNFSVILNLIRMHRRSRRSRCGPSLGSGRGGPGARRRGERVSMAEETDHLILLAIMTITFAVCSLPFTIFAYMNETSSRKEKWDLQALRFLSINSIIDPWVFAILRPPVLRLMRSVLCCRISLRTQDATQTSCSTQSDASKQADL
HKDC1 inh: blocks human hexokinase HKDC1 activity | recombinant HKDC1, G6PDH/diaphorase resazurin coupled fluorescence | inhibition, % at 20 µM | hit rate 0.16% among 340,000;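 active = inhibition above about 35% when tested at 20 µM, limit read from the data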;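 note: plate controls were DMSO wells with enzyme for no effect and DMSO wells lacking enzyme for full effect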
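Assay system – recombinant HKDC1 (HK5) hexokinase enzyme, produced in-house · Input – HKDC1 at 5 µg/mL · Reagent – glucose plus 1 mM ATP as hexokinase substrates · Timing – 90 min reaction incubation at room temperature, dark · Measured by – G6PDH/diaphorase-coupled fluorescence, 1 mM NADP, 100 µM resazurin, 525/613 nm · Benchmarks – DMSO-enzyme wells negative, buffer-substituted wells positive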
Tb hexokinase: T. brucei hexokinase 1 inhibition. recombinant TbHK1, G6PDH-coupled NADH A340. inhibition, % at 10 µM. hit rate 0.11% among 220,000;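 active = inhibition of 50% or more in the single-dose primary screen; inactive = inhibition below 50%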
PfG6PD inh: PfG6PD (Plasmodium falciparum) enzyme inhibition; PfGluPho enzyme, NADPH resazurin-diaphorase fluorescence; inhibition, % at 20 µM; hit rate 0.78% among 350,000;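 active = inhibition reaching at least a set limit at 20 µM in the primary screen, cut at about 59% in these data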;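 note: 0% = DMSO wells with substrate and 100% = DMSO wells lacking glucose-6-phosphate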
PGE2 EP2 inh: inhibitors of human EP2 prostaglandin E2 receptor; hit rate 0.52% among 260,000; AID 1422; inhibition, % at 25 µM; C6 glioma cells expressing human EP2, cAMP TR-FRET; cells stimulated with saturating PGE2;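 active = percent inhibition above 40 after rounding to a whole number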;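 note: rat C6 glioma host cells with rolipram phosphodiesterase inhibitor present; the protocol text gives 20 µM as final concentration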
Numbers without * were called inactive; . = no result given; + = active, no number. The list is not random: actives were taken first. Their share in the collection is about 2.5%.

SMILES	PHOSPHO1 inh	EP2 modulator	HKDC1 inh	Tb hexokinase	PfG6PD inh	PGE2 EP2 inh
CC(C)C(=O)N1CCN(c2ccc(NC(=O)c3ccco3)cc2)CC1	.	-39	.	.	.	7
N#Cc1c(Oc2ccc3ccccc3c2)sc(C(=O)c2ccccc2)c1N	30	34	2	-8	3	12
Cc1cc(C)n2nc(-c3sccc3-n3cccc3)cc2n1	62*	30	-2	2	10	13
S=C(NCCc1ccccc1)Nc1ccccn1	-21	-4	-9	2	16	1
C=CCNc1sc(C(=O)c2ccccc2)c(N)c1-c1nc2ccccc2s1	98*	7	-4	-7	-37	3
CCOC(=O)c1sc2nc(N3CCOCC3)c3c(c2c1N)CCCC3	-4	14	-3	-2	11	13
COc1ccc(-n2nc([N+](=O)[O-])c(=NCCCN3CCCC3=O)n2O)cc1	61*	-13	-6	-5	4	7
O=c1c2ccccc2nc(-c2ccc([N+](=O)[O-])cc2)n1O	61*	25	-5	-5	4	7
COc1ccc2[nH]c(=O)c(CN(Cc3cccs3)C(=S)Nc3cccc(C)c3)cc2c1	-9	-7	-4	12	-15	1
OC1(c2ccccc2Cl)NN=C2CCCCCN21 (stereo not drawn)	23	-12	-14	-3	0	1
C#CCN(C#N)c1nc(NCC)nc(NCC)n1	.	1	.	.	.	6
COc1nc(Nc2ccc(C3Nc4ccccc4O3)cc2)nc(OC)n1 (stereo not drawn)	.	-53	.	.	.	10
CCOC(=O)N1CCN(c2ccnc3cc(Cl)ccc23)CC1	24	.	-1	.	5	.
CCOc1ccc(Nc2ncnc3c2nnn3Cc2ccccc2)cc1	60*	.	7	.	-7	.
CC(=O)Nc1ccc(C(=S)NCc2ccco2)cc1	94*	-27	-2	-12	-14	8
C[C@H]1CCCC2(CC[N+](C)(CCC[N+](C)(C)C)CC2)C1 (stereo partly drawn)	.	8	.	.	.	48*
O=C(NCc1ccco1)c1ccc(Cn2c(=O)c3ccccc3n(Cc3ccc(Cl)cc3)c2=O)cc1	-62	21	-1	25	2	13
Cc1cc(=O)oc2cc(OC(=O)c3ccccc3Br)ccc12	.	12	.	.	.	10
O=C(OCc1ccc(F)cc1)c1ccc2c(c1)-c1ccccc1C2=O	30	-45	-5	9	3	7
Cc1ccccc1Nc1nc(CSc2nnnn2-c2ccccc2)cs1	95*	12	-4	-5	54	10
COc1ccc(CN2C(=O)c3cccnc3C2Nc2cc(Cl)ccc2OC)cc1 (stereo not drawn)	29	22	52*	-11	7	5
NC(=O)c1c(N)sc2c1CCCC2	92*	34	12	-12	40	15
COc1ccc(OC)c(-n2c(-c3cc(-c4ccc(F)cc4)n[nH]3)n[nH]c2=S)c1	91*	18	-3	1	40	5
Nc1[nH]c(=S)[nH]c(=O)c1N=Nc1c(Br)cc(S(N)(=O)=O)cc1Br	.	3	.	.	.	51*
CCOC(=O)C[n+]1c(C)sc2ccc(OC)cc21	92*	6	0	-1	45	8
SMILES	PHOSPHO1 inh	EP2 modulator	HKDC1 inh	Tb hexokinase	PfG6PD inh	PGE2 EP2 inh
CCOC(=O)c1sc(N)c(C(=O)OCC)c1C	36	46	9	-18	13	6
CCC(C)Oc1nc(C)cc(C)c1S(=O)(=O)c1ccccc1C (stereo not drawn)	8	64*	2	4	12	12
CC1(C)OC[C@@H]2O[C@H](n3cnc4c(N)nc(Cl)nc43)[C@H](OS(C)(=O)=O)[C@H]2O1	.	-19	.	.	.	56*
CCN(CC)c1ccc2nc3ccccc3[n+](CC)c2c1	-100	-294	7	.	14	+
CC(=O)c1ccc(NC(=S)N(CCCN(C)C)Cc2ccccc2)cc1	27	-10	0	-14	24	128*
O=C1CSC2(N1)C1CC3CC(C1)CC2C3 (stereo not drawn)	27	2	-8	2	-24	11
Cc1ccc(C(=O)c2sc(Nc3ccccc3)c(C#N)c2N)cc1	-6	-3	-14	32	20	9
CC(C)COC(=O)CNc1n[nH]c(=S)[nH]c1=O	41	-18	-7	-19	-7	133*
CCOc1ccc(/C(O)=C2/C(=O)C(=O)NC2c2ccc(O)c(OCC)c2)cc1 (stereo not drawn)	.	18	.	.	.	13
Cn1c(CO)cnc1SCc1c(Cl)cccc1Cl	74*	11	3	-3	20	6
CNC(=O)c1ccsc1NC(=O)CS(=O)(=O)c1ccc(Cl)cc1	64*	.	4	.	-20	.
Cn1ccnc1SCC(=O)NC1CCCCC1	62*	-4	0	1	-7	1
O=C(Nc1nnc(-c2ccc(F)cc2)s1)c1ccco1	26	.	0	.	-14	.
COc1ccc(N2CCN(C(=O)c3cc(OC)c(OC)cc3OC)CC2)cc1	.	14	.	.	.	16
COc1ccccc1-c1nc(SCC(=O)Nc2cc(C)on2)c2c(=O)n(C)c(=O)n(C)c2n1	65*	.	5	.	-16	.
COc1ccc(-c2c(C)nn3c(NCCCO)cc(C)nc23)cc1	.	-58	.	.	.	.
Cn1c(SC2C(=O)CC(C)(C)CC2=O)nnc1-c1ccco1	58	8	-3	-2	-7	5
CCn1c(CC(=O)Nc2ccc(C)cc2)nnc1SCC(=O)N1CCOCC1	63*	.	-6	.	-1	.
O=C(Cn1c(-c2cccs2)cc2cccnc21)N1CCS(=O)(=O)CC1	.	-21	.	.	.	5
CCCc1cc(SCC(=O)Nc2c(C)n(C)n(-c3ccccc3)c2=O)n2c(nc3ccccc32)c1C#N	100*	16	33	-2	9	15
CCC(=O)N(Cc1ccc(C)cc1)Cc1cc2cc(C)cc(C)c2[nH]c1=O	.	-53	.	.	.	6
